From ChEMBL document CHEMBL1148356, “Synthesis and biological evaluation of 3-heterocyclyl-7,8,9,10-tetrahydro-(7,10-ethano)-1,2,4-triazolo[3,4-a]phthalazines and analogues as subtype-selective inverse agonists for the GABA(A)alpha5 benzodiazepine binding site” (J Med Chem, 2004) come the findings set out here.

For orientation: EC50 means the midpoint of the concentration-response curve. A low value points to a more potent agent. As a reminder, the Ki is a measure of affinity in units of concentration, obtained from inhibition or displacement.

SMILES strings stand for the structures. Activity calls are given as the source filed them. The rule behind the calls is not given here.

Assay [1] addresses T1, GABA-A receptor; alpha-5/beta-3/gamma-2 (Homo sapiens, UniProt P18507+P28472+P31644).
T1 sequence (P18507 whole entry): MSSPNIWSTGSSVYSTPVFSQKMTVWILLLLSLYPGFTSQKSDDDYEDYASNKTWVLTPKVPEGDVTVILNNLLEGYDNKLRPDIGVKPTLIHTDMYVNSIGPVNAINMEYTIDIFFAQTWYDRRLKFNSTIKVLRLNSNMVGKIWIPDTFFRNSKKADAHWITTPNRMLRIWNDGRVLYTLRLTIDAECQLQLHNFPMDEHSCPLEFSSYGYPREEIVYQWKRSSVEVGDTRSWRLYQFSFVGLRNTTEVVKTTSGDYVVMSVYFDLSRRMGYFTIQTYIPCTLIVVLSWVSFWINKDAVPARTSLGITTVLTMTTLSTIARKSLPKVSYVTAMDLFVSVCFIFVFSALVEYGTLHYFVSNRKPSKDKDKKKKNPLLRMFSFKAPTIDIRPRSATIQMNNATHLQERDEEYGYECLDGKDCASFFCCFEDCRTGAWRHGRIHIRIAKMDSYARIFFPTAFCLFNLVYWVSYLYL
T1 sequence (P28472 whole entry): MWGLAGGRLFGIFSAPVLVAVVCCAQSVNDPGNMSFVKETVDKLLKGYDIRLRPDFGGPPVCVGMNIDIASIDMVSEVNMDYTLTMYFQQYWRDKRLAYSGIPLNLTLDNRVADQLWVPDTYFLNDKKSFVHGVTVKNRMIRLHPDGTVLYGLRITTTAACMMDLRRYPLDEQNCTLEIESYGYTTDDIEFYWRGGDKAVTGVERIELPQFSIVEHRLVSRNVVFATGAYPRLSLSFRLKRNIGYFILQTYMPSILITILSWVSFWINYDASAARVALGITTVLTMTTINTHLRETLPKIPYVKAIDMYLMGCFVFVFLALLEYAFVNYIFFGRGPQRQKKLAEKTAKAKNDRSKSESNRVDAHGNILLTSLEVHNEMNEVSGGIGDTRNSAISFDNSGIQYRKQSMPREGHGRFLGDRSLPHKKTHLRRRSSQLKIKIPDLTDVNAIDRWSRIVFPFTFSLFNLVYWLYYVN
T1 sequence (P31644 whole entry): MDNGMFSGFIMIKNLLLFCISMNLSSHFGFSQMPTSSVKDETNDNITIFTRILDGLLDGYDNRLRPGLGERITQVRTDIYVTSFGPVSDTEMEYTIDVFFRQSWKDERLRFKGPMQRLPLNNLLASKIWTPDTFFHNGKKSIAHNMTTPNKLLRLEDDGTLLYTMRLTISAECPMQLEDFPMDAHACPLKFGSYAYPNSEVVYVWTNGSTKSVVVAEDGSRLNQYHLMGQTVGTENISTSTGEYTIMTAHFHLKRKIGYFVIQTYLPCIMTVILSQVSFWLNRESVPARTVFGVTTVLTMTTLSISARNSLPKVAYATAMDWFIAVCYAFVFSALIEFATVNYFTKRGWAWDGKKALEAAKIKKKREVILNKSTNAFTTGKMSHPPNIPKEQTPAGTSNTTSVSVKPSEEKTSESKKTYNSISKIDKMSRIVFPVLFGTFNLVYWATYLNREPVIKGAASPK
Put plainly: Effective concentration against human Alpha-5-beta-3-gamma-2 GABA-A receptor was determined. The format is functional. The method, boiled down: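 Whole-cell patch clamp was run on Ltk- cells stably expressing human α5β3γ2s. Bath solution was NaCl/NaHCO3/glucose buffer, pH 7.2. Pipettes held 130 mM CsCl, 10 mM EGTA, 3 mM Mg-ATP, pH 7.3. Drug was applied by double-barreled pipette with an EC20 GABA concentration, and concentration–response data were fitted to a Hill equation for EC50. Values are mean ± SEM of at least five fitted curves, with at least five cells per point.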

Assay [2] has as its target T2, GABA-A receptor; alpha-3/beta-3/gamma-2 (Homo sapiens, UniProt P18507+P28472+P34903).
T2 sequence (P18507 whole entry): T1 sequence (P18507 whole entry)
T2 sequence (P28472 whole entry): T1 sequence (P28472 whole entry)
T2 sequence (P34903 whole entry): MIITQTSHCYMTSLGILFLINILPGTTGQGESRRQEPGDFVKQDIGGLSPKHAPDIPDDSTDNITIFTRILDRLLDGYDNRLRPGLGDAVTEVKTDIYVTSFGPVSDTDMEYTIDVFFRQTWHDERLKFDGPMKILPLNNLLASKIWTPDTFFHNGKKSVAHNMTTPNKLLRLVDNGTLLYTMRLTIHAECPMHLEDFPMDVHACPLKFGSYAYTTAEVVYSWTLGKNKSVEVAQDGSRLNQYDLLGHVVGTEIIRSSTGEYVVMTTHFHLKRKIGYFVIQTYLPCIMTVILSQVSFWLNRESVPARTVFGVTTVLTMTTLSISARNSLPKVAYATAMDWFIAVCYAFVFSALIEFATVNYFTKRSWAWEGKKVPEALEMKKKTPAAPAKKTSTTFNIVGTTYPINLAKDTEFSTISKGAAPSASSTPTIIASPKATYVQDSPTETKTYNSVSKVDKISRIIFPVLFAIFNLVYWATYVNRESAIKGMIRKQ
Description: Binding affinity towards human gamma-aminobutyric-acid A receptor alpha-3-beta-3-gamma-2 using [3H]Ro-151788 expressed in L(tk-) cells. It counts as cell-based.

Assay [3] concerns the target T3, GABA-A receptor; alpha-2/beta-3/gamma-2 (Homo sapiens, UniProt P18507+P28472+P47869).
T3 sequence (P18507 whole entry): T1 sequence (P18507 whole entry)
T3 sequence (P28472 whole entry): T1 sequence (P28472 whole entry)
T3 sequence (P47869 whole entry): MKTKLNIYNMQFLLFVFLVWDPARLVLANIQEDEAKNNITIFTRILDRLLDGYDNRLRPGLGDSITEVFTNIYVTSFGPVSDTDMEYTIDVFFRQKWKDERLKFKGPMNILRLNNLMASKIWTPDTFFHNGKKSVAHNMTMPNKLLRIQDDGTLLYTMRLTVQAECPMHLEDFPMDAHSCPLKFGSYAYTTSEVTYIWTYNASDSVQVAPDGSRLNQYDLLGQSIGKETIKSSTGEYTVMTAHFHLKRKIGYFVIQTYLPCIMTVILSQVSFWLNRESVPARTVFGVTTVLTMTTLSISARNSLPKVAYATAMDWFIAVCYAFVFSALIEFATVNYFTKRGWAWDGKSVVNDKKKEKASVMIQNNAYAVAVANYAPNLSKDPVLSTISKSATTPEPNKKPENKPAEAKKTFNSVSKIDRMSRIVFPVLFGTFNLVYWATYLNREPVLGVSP
Description: Binding affinity towards human gamma-aminobutyric-acid A receptor alpha-2-beta-3-gamma-2 using [3H]Ro-151788 expressed in L(tk-) cells. The format is cell-based.

Assay [4] concerns Rattus norvegicus. Put plainly: Tested for cognitive performance in rats in delayed matching-to-place version of water maze test at 1 mg/kg p.o.; Significant enhancement in performance. It counts as functional, organism-based. Details: dose 1 mg/kg.
Assay [5] has as its target GABA-A receptor; alpha-2/beta-3/gamma-2 (Homo sapiens) (UniProt P18507+P28472+P47869). Put plainly: Percent change in electrophysiological response in Xenopus oocytes expressing Alpha2-beta3-gamma2 GABA-A receptor. The note with it: Oocyte. The format is functional, cell-based. The method, boiled down:
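Two-electrode voltage clamp on Xenopus oocytes injected with human GABA-A subunit cDNAs, 24-72 h expression, perfused with modified Barth's medium at pH 7.5, clamped between -40 and -70 mV. The GABA EC20 was titrated against a 3 mM GABA maximum. […] Result is % change of control current, mean ± SE of ≥4 oocytes.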

`Cc1cc(-c2nnc3c4ccccc4c(OCc4ccccn4)nn23)no1`: in assay [1], the response was half-maximal at 2.5 nM (EC50). The Ki came out at 1.4 nM in assay [2] and 2.7 nM in assay [3]. Moreover, the result in assay [4] was Active. The molecule also displayed an Efficacy in assay [5] of 15%.
